≈ marks a conversion by molar mass, not a printed value. Calls of active or inactive are those of the source. The calls are words filed in the database; no cut-off is given here.
What was measured:
[1] = fT>MIC in Klebsiella pneumoniae isolate KPC 357 infected in human at 1 g administered as 4 hrs infusion every 8 hrs; assay type: functional
[2] = fT>MIC in Klebsiella pneumoniae isolate KPC 361 infected in human at 1 g administered as 4 hrs infusion every 8 hrs; assay type: functional
Klebsiella pneumoniae [3] = test: Antimicrobial activity against Klebsiella pneumoniae isolate KPC 359 by Etest; assay type: functional
How it was run: (§1)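 Etest on each clinical isolate, run in triplicate and read per the manufacturer's instructions; the modal MIC is reported. Quality control strain P. aeruginosa ATCC 27853. Isolates stored at −80°C in double-strength skim milk and subcultured twice on Trypticase soy agar with 5% sheep blood at 35°C before testing.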

Klebsiella pneumoniae [4] = test: Antimicrobial activity against Klebsiella pneumoniae isolate KPC 354 in immunocompetent mouse thigh infection model assessed as reduction in bacterial load in mouse thigh at 2 g after 24 hrs; assay type: functional, Thigh muscle
How it was run: (§2)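 Immunocompetent ICR mouse thigh model. Uranyl nitrate 5 mg/kg i.p. on day −3, no cyclophosphamide. Thighs inoculated i.m. with ~10⁸ CFU. From 2 h, s.c. doripenem regimens simulating human 1 or 2 g q8h 4-h infusions, given as three 8-h intervals; saline controls. Thighs homogenized in saline and plated at 24 h; change in log₁₀ CFU relative to 0-h untreated mice.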

Klebsiella pneumoniae [5] = test: Antimicrobial activity against Klebsiella pneumoniae isolate KPC 361 by broth microdilution method; assay type: functional
How it was run: (§3)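 MIC by CLSI broth microdilution, triplicate determinations, modal value reported. QC strain P. aeruginosa 27853. Isolates kept frozen at −80°C in skim milk and subcultured twice on blood agar (TSA + 5% sheep blood) at 35°C before use.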

Klebsiella pneumoniae [6] = test: Antimicrobial activity against Klebsiella pneumoniae isolate KPC 353 in immunocompromized mouse thigh infection model assessed as decrease in bacterial density in mouse thigh at 1 g after 24 hrs; assay type: functional, Thigh muscle
How it was run: (§4)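 Neutropenic murine thigh model. Cyclophosphamide 150 and 100 mg/kg i.p. at 4 and 1 days pre-inoculation. Uranyl nitrate 5 mg/kg i.p. at day −3 for renal impairment. Each thigh injected i.m. with ~10⁶ CFU/ml, 0.1 ml. At 2 h, s.c. doripenem regimens simulating human fT>MIC for 1 or 2 g q8h 4-h infusion; saline controls. Thighs plated at 24 h; Δlog₁₀ CFU vs 0-h controls; stasis <1 log change.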

Klebsiella pneumoniae [7] = test: Antimicrobial activity against Klebsiella pneumoniae isolate KPC 353 by Etest; assay type: functional; how it was run: as §1
Klebsiella pneumoniae [8] = test: Antimicrobial activity against Klebsiella pneumoniae isolate KPC 356 in immunocompetent mouse thigh infection model assessed as reduction in bacterial load in mouse thigh at 1 g after 24 hrs; assay type: functional, Thigh muscle; how it was run: as §2
[9] = fT>MIC in Klebsiella pneumoniae isolate KPC 360 infected in human at 1 g administered as 4 hrs infusion every 8 hrs; assay type: functional
Klebsiella pneumoniae [10] = test: Antimicrobial activity against Klebsiella pneumoniae isolate KPC 354 in immunocompromized mouse thigh infection model assessed as decrease in bacterial density in mouse thigh at 1 g after 24 hrs; assay type: functional, Thigh muscle; how it was run: as §4
Klebsiella pneumoniae [11] = test: Antimicrobial activity against Klebsiella pneumoniae isolate KPC 354 by Etest; assay type: functional; how it was run: as §1
[12] = fT>MIC in Klebsiella pneumoniae isolate KPC 361 infected in human at 2 g administered as 4 hrs infusion every 8 hrs; assay type: functional
Klebsiella pneumoniae [13] = test: Bacteriostatic activity against Klebsiella pneumoniae isolate KPC 359 in immunocompromized mouse thigh infection model at 2 g after 24 hrs; assay type: functional, organism-based; settings: Thigh muscle; how it was run: as §4
Klebsiella pneumoniae [14] = test: Antimicrobial activity against Klebsiella pneumoniae isolate KPC 353 by broth microdilution method; assay type: functional; how it was run: as §3
Klebsiella pneumoniae [15] = test: Antimicrobial activity against Klebsiella pneumoniae isolate KPC 354 by broth microdilution method; assay type: functional; how it was run: as §3
[16] = fT>MIC in Klebsiella pneumoniae isolate KPC 354 infected in human at 2 g administered as 4 hrs infusion every 8 hrs; assay type: functional
[17] = fT>MIC in Klebsiella pneumoniae isolate KPC 353 infected in human at 1 g administered as 4 hrs infusion every 8 hrs; assay type: functional
Klebsiella pneumoniae [18] = test: Antimicrobial activity against Klebsiella pneumoniae isolate KPC 357 in immunocompromized mouse thigh infection model assessed as decrease in bacterial density in mouse thigh at 1 g after 24 hrs; assay type: functional, Thigh muscle; how it was run: as §4
Klebsiella pneumoniae [19] = test: Antimicrobial activity against Klebsiella pneumoniae isolate KPC 359 in immunocompetent mouse thigh infection model assessed as reduction in bacterial load in mouse thigh at 2 g after 24 hrs; assay type: functional, Thigh muscle; how it was run: as §2
Klebsiella pneumoniae [20] = test: Antimicrobial activity against Klebsiella pneumoniae isolate KPC 354 in immunocompetent mouse thigh infection model assessed as reduction in bacterial load in mouse thigh at 1 g after 24 hrs; assay type: functional, Thigh muscle; how it was run: as §2
Klebsiella pneumoniae [21] = test: Antimicrobial activity against Klebsiella pneumoniae isolate KPC 361 in immunocompromized mouse thigh infection model assessed as reduction in bacterial load in mouse thigh at 1 g after 24 hrs; assay type: functional, organism-based; settings: Thigh muscle; how it was run: as §4
[22] = fT>MIC in Klebsiella pneumoniae isolate KPC 353 infected in human at 2 g administered as 4 hrs infusion every 8 hrs; assay type: functional
Klebsiella pneumoniae [23] = test: Antimicrobial activity against Klebsiella pneumoniae isolate KPC 356 in immunocompetent mouse thigh infection model assessed as reduction in bacterial load in mouse thigh at 2 g after 24 hrs; assay type: functional, Thigh muscle; how it was run: as §2
[24] = fT>MIC in Klebsiella pneumoniae isolate KPC 356 infected in human at 1 g administered as 4 hrs infusion every 8 hrs; assay type: functional
[25] = fT>MIC in Klebsiella pneumoniae isolate KPC 354 infected in human at 1 g administered as 4 hrs infusion every 8 hrs; assay type: functional
Klebsiella pneumoniae [26] = test: Antimicrobial activity against Klebsiella pneumoniae isolate KPC 356 by broth microdilution method; assay type: functional; how it was run: as §3
Klebsiella pneumoniae [27] = test: Antimicrobial activity against Klebsiella pneumoniae isolate KPC 360 by Etest; assay type: functional
How it was run: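 Clinical KPC-producing isolate stored at −80°C in double-strength skim milk and subcultured twice on blood agar (5% sheep blood) at 35°C before testing. Etest strip MIC read per manufacturer's interpretation, run in triplicate, modal value reported; quality control strain PSA 27853 included.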

[28] = fT>MIC in Klebsiella pneumoniae isolate KPC 359 infected in human at 1 g administered as 4 hrs infusion every 8 hrs; assay type: functional
Klebsiella pneumoniae [29] = test: Antimicrobial activity against Klebsiella pneumoniae isolate KPC 361 by Etest; assay type: functional; how it was run: as §1
[30] = fT>MIC in Klebsiella pneumoniae isolate KPC 357 infected in human at 2 g administered as 4 hrs infusion every 8 hrs; assay type: functional
Klebsiella pneumoniae [31] = test: Antimicrobial activity against Klebsiella pneumoniae isolate KPC 356 by Etest; assay type: functional; how it was run: as §1
[32] = fT>MIC in Klebsiella pneumoniae isolate KPC 356 infected in human at 2 g administered as 4 hrs infusion every 8 hrs; assay type: functional
Klebsiella pneumoniae [33] = test: Antimicrobial activity against Klebsiella pneumoniae isolate KPC 361 in immunocompromized mouse thigh infection model assessed as reduction in bacterial load in mouse thigh at 2 g after 24 hrs; assay type: functional, organism-based; settings: Thigh muscle; how it was run: as §4
Klebsiella pneumoniae [34] = test: Antimicrobial activity against Klebsiella pneumoniae isolate KPC 357 by Etest; assay type: functional; how it was run: as §1
Klebsiella pneumoniae [35] = test: Antimicrobial activity against Klebsiella pneumoniae isolate KPC 359 by broth microdilution method; assay type: functional
How it was run: (§5)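 Clinical KPC-producing isolate, stored at −80°C in double-strength skim milk, subcultured twice on Trypticase soy agar with 5% sheep blood at 35°C. MIC by broth microdilution per CLSI methods, run in triplicate, modal MIC reported; quality control strain PSA 27853 included.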

[36] = fT>MIC in Klebsiella pneumoniae isolate KPC 359 infected in human at 2 g administered as 4 hrs infusion every 8 hrs; assay type: functional
[37] = fT>MIC in Klebsiella pneumoniae isolate KPC 360 infected in human at 2 g administered as 4 hrs infusion every 8 hrs; assay type: functional
Klebsiella pneumoniae [38] = test: Antimicrobial activity against Klebsiella pneumoniae isolate KPC 357 by broth microdilution method; assay type: functional; how it was run: as §3
Klebsiella pneumoniae [39] = test: Antimicrobial activity against Klebsiella pneumoniae isolate KPC 360 by broth microdilution method; assay type: functional; how it was run: as §5
Klebsiella pneumoniae [40] = test: Antimicrobial activity against Klebsiella pneumoniae isolate KPC 356 in immunocompromized mouse thigh infection model assessed as decrease in bacterial density in mouse thigh at 1 g after 24 hrs; assay type: functional, Thigh muscle; how it was run: as §4
Klebsiella pneumoniae [41] = test: Antimicrobial activity against Klebsiella pneumoniae; assay type: functional

Q: For `C[C@@H](O)[C@H]1C(=O)N2C(C(=O)O)=C(S[C@@H]3CN[C@H](CNS(N)(=O)=O)C3)[C@H](C)[C@H]12` [DORIPENEM], which “fT>MIC” value [1] is on record?
A: The value was 52.5%.

Q: And the “fT>MIC” value [2]?
A: Its value is 0%.

Q: And the MIC (Klebsiella pneumoniae [3])?
A: The MIC was greater than 32 µg/mL.

Q: And the log10cfu (Klebsiella pneumoniae [4])?
A: The log10cfu was 1.

Q: And the MIC (Klebsiella pneumoniae [5])?
A: Its MIC is 32 µg/mL (≈ 76.1 µM).

Q: And the log10cfu (Klebsiella pneumoniae [6])?
A: Its log10cfu is 0.02.

Q: What about the MIC (Klebsiella pneumoniae [7]) of the same molecule?
A: Its MIC is 3 µg/mL (≈ 7.13 µM).

Q: What about the log10cfu (Klebsiella pneumoniae [8]) of the same molecule?
A: The log10cfu was 1.

Q: And the “fT>MIC” value [9]?
A: Its value is 0%.

Q: What about the log10cfu (Klebsiella pneumoniae [10]) of the same molecule?
A: The log10cfu was 0.02.

Q: And the MIC (Klebsiella pneumoniae [11])?
A: The MIC was 4 µg/mL (≈ 9.51 µM).

Q: And the “fT>MIC” value [12]?
A: The value was 0%.

Q: And the Activity (Klebsiella pneumoniae [13])?
A: Its Activity is “Active”.

Q: What about the MIC (Klebsiella pneumoniae [14]) of the same molecule?
A: Its MIC is 4 µg/mL (≈ 9.51 µM).

Q: What about the MIC (Klebsiella pneumoniae [15]) of the same molecule?
A: The MIC was 4 µg/mL (≈ 9.51 µM).

Q: What about the “fT>MIC” value [16] of the same molecule?
A: The value was 82.5%.

Q: What about the “fT>MIC” value [17] of the same molecule?
A: Its value is 70%.

Q: And the log10cfu (Klebsiella pneumoniae [18])?
A: Its log10cfu is 0.02.

Q: And the log10cfu (Klebsiella pneumoniae [19])?
A: The log10cfu was 1.

Q: And the log10cfu (Klebsiella pneumoniae [20])?
A: The log10cfu was 1.

Q: And the Activity (Klebsiella pneumoniae [21])?
A: The Activity was “inactive”.

Q: And the “fT>MIC” value [22]?
A: The value was 82.5%.

Q: What about the log10cfu (Klebsiella pneumoniae [23]) of the same molecule?
A: Its log10cfu is 1.

Q: And the “fT>MIC” value [24]?
A: Its value is 52.5%.

Q: What about the “fT>MIC” value [25] of the same molecule?
A: Its value is 70%.

Q: What about the MIC (Klebsiella pneumoniae [26]) of the same molecule?
A: Its MIC is 8 µg/mL (≈ 19 µM).

Q: And the MIC (Klebsiella pneumoniae [27])?
A: Its MIC is 16 µg/mL (≈ 38 µM).

Q: And the “fT>MIC” value [28]?
A: Its value is 0%.

Q: What about the MIC (Klebsiella pneumoniae [29]) of the same molecule?
A: The MIC was greater than 32 µg/mL.

Q: And the “fT>MIC” value [30]?
A: The value was 70%.

Q: And the MIC (Klebsiella pneumoniae [31])?
A: The MIC was 12 µg/mL (≈ 28.5 µM).

Q: And the “fT>MIC” value [32]?
A: The value was 70%.

Q: What about the Activity (Klebsiella pneumoniae [33]) of the same molecule?
A: The Activity was “inactive”.

Q: And the MIC (Klebsiella pneumoniae [34])?
A: The MIC was 6 µg/mL (≈ 14.3 µM).

Q: And the MIC (Klebsiella pneumoniae [35])?
A: Its MIC is 16 µg/mL (≈ 38 µM).

Q: And the “fT>MIC” value [36]?
A: Its value is 52.5%.

Q: And the “fT>MIC” value [37]?
A: Its value is 52.5%.

Q: And the MIC (Klebsiella pneumoniae [38])?
A: Its MIC is 8 µg/mL (≈ 19 µM).

Q: What about the MIC (Klebsiella pneumoniae [39]) of the same molecule?
A: Its MIC is 16 µg/mL (≈ 38 µM).

Q: And the log10cfu (Klebsiella pneumoniae [40])?
A: The log10cfu was 0.02.

Q: Which MIC (Klebsiella pneumoniae [41]) does the source give for `C[C@@H](O)[C@H]1C(=O)N2C(C(=O)O)=C(S[C@@H]3CN[C@H](C(=O)N(C)C)C3)[C@H](C)[C@H]12` [MEROPENEM] here?
A: The MIC was 2 µg/mL (≈ 5.22 µM).

Source: ChEMBL document CHEMBL1649333, “In vivo efficacy of simulated human dosing regimens of prolonged-infusion doripenem against carbapenemase- producing Klebsiella pneumoniae” (2010)
